In ChEMBL document CHEMBL4007430, “Synthesis and Cytostatic and Antiviral Profiling of Thieno-Fused 7-Deazapurine Ribonucleosides” (J Med Chem, 2017):

Experiments:
HeLa S3 = assay: Cytotoxicity against human HeLaS3 cells assessed as reduction in cell viability after 72 hrs by XTT assay; assay type: functional, cell-based; conditions: HeLa S3, 72 h
Outline: (§1)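 Cells were incubated with compound for 3 days. Viability was then measured with the XTT tetrazolium assay.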

Adenosine kinase [1] = biological target: T1, Adenosine kinase (Homo sapiens, UniProt P55263); assay: Drug metabolism in human HCT116 cells assessed as ADK-mediated 4-Methylsulfanyl-8-(beta-D-ribofuranosyl)-8H-thieno[3,2:4,5]-pyrrolo[2,3-d]pyrimidine-5-O-monophosphate Sodium Salt formation per 5 x10^5 cells at 10 umol/L after 3 hrs by UPLC-MS/MS analysis; assay type: ADME, cell-based; conditions: 10 µM
Adenosine kinase [2] = biological target: T1, Adenosine kinase; assay: Drug level in human BJ cells assessed as ADK-mediated compound formation treated with 4-Methylsulfanyl-8-(beta-D-ribofuranosyl)-8H-thieno[3',2':4,5]-pyrrolo[2,3-d]pyrimidine at 1 umol/L after 3 hrs by UPLC-MS/MS analysis; assay type: ADME, cell-based
Adenosine kinase [3] = biological target: T1, Adenosine kinase; assay: Drug level in human BJ cells assessed as ADK-mediated compound formation treated with 4-Methylsulfanyl-8-(beta-D-ribofuranosyl)-8H-thieno[3',2':4,5]-pyrrolo[2,3-d]pyrimidine at 10 umol/L after 1 hr by UPLC-MS/MS analysis; assay type: ADME, cell-based
HL-60 = assay: Cytotoxicity against human HL60 cells assessed as reduction in cell viability after 72 hrs by XTT assay; assay type: functional, cell-based; conditions: HL-60, 72 h; outline: as §1
Adenosine kinase [4] = biological target: T1, Adenosine kinase; assay: Drug metabolism in human BJ cells assessed as ADK-mediated 4-Methylsulfanyl-8-(beta-D-ribofuranosyl)-8H-thieno[3,2:4,5]-pyrrolo[2,3-d]pyrimidine-5-O-monophosphate Sodium Salt formation per 5 x10^5 cells at 10 umol/L after 1 hr by UPLC-MS/MS analysis; assay type: ADME, cell-based; conditions: 10 µM
CCRF-CEM = assay: Cytotoxicity against human CCRF-CEM cells assessed as cell growth inhibition after 72 hrs by MTS assay
BJ = assay: Cytotoxicity against human BJ cells assessed as cell growth inhibition after 72 hrs by MTS assay; assay type: cell-based
Outline: (§2)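 Cells were exposed to compound for 3 days, then stained with MTS as a quantitative metabolic read-out. IC50 is the concentration that inhibits cell growth by 50%.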

HCT-116 [5] = assay: Cytotoxicity against human HCT116 cells assessed as cell growth inhibition after 72 hrs by MTS assay; assay type: functional, cell-based; conditions: HCT-116, 72 h; outline: as §2
[6] = Cytotoxicity against human K562-TAX cells assessed as cell growth inhibition after 72 hrs by MTS assay; assay type: functional, cell-based; outline: as §2
Adenosine kinase [7] = biological target: T1, Adenosine kinase; assay: Drug level assessed as human ADK-mediated compound formation treated with 4-Methylsulfanyl-8-(beta-D-ribofuranosyl)-8H-thieno[3',2':4,5]-pyrrolo[2,3-d]pyrimidine at 50 uM after 30 mins by HPLC analysis; assay type: ADME; conditions: 0.5 h
A549 = assay: Cytotoxicity against human A549 cells assessed as cell growth inhibition after 72 hrs by MTS assay; assay type: functional, cell-based; conditions: A549, 72 h; outline: as §2
[8] = Cytotoxicity against mrp-1/mdr-1 overexpressing human CEM-DNR-bulk cells assessed as cell growth inhibition after 72 hrs by MTS assay; assay type: functional, cell-based
Outline: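 Cells were exposed to compound for 3 days, then stained with MTS as a quantitative metabolic read-out.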

U2OS = assay: Cytotoxicity against human U2OS cells assessed as cell growth inhibition after 72 hrs by MTS assay; assay type: functional, cell-based
Adenosine kinase [9] = biological target: T1, Adenosine kinase; assay: Drug metabolism in human HCT116 cells assessed as ADK-mediated 4-Methylsulfanyl-8-(beta-D-ribofuranosyl)-8H-thieno[3,2:4,5]-pyrrolo[2,3-d]pyrimidine-5-O-monophosphate Sodium Salt formation per 5 x10^5 cells at 10 umol/L after 1 hr by UPLC-MS/MS analysis; assay type: ADME, cell-based; conditions: 10 µM
Adenosine kinase [10] = biological target: T1, Adenosine kinase; assay: Drug metabolism in human BJ cells assessed as ADK-mediated 4-Methylsulfanyl-8-(beta-D-ribofuranosyl)-8H-thieno[3,2:4,5]-pyrrolo[2,3-d]pyrimidine-5-O-monophosphate Sodium Salt formation per 5 x10^5 cells at 10 umol/L after 3 hrs by UPLC-MS/MS analysis; assay type: ADME, cell-based; conditions: 10 µM
Adenosine kinase [11] = biological target: T1, Adenosine kinase; assay: Drug metabolism in human HCT116 cells assessed as ADK-mediated 4-Methylsulfanyl-8-(beta-D-ribofuranosyl)-8H-thieno[3,2:4,5]-pyrrolo[2,3-d]pyrimidine-5-O-monophosphate Sodium Salt formation per 5 x10^5 cells at 1 umol/L after 3 hrs by UPLC-MS/MS analysis; assay type: ADME, cell-based; conditions: 1 µM
HepG2 = assay: Cytotoxicity against human HepG2 cells assessed as reduction in cell viability after 72 hrs by XTT assay; assay type: functional, cell-based; conditions: HepG2, 72 h; outline: as §1
MRC5 = assay: Cytotoxicity against human MRC5 cells assessed as cell growth inhibition after 72 hrs by MTS assay; assay type: cell-based; conditions: MRC5, 72 h; outline: as §2
Adenosine kinase [12] = biological target: T1, Adenosine kinase; assay: Drug metabolism in human BJ cells assessed as ADK-mediated 4-Methylsulfanyl-8-(beta-D-ribofuranosyl)-8H-thieno[3,2:4,5]-pyrrolo[2,3-d]pyrimidine-5-O-monophosphate Sodium Salt formation per 5 x10^5 cells at 1 umol/L after 3 hrs by UPLC-MS/MS analysis; assay type: ADME, cell-based; conditions: 1 µM
Adenosine kinase [13] = biological target: T1, Adenosine kinase; assay: Drug level in human BJ cells assessed as ADK-mediated compound formation treated with 4-Methylsulfanyl-8-(beta-D-ribofuranosyl)-8H-thieno[3',2':4,5]-pyrrolo[2,3-d]pyrimidine at 10 umol/L after 3 hrs by UPLC-MS/MS analysis; assay type: ADME, cell-based
Adenosine kinase [14] = biological target: T1, Adenosine kinase; assay: Drug metabolism in human HCT116 cells assessed as ADK-mediated 4-Methylsulfanyl-8-(beta-D-ribofuranosyl)-8H-thieno[3,2:4,5]-pyrrolo[2,3-d]pyrimidine-5-O-monophosphate Sodium Salt formation per 5 x10^5 cells at 1 umol/L after 1 hr by UPLC-MS/MS analysis; assay type: ADME, cell-based; conditions: 1 µM
Adenosine kinase [15] = biological target: T1, Adenosine kinase; assay: Drug level in human HCT116 cells assessed as ADK-mediated compound formation treated with 4-Methylsulfanyl-8-(beta-D-ribofuranosyl)-8H-thieno[3',2':4,5]-pyrrolo[2,3-d]pyrimidine at 1 umol/L after 1 hr by UPLC-MS/MS analysis; assay type: ADME, cell-based
Adenosine kinase [16] = biological target: T1, Adenosine kinase; assay: Drug level in human HCT116 cells assessed as ADK-mediated compound formation treated with 4-Methylsulfanyl-8-(beta-D-ribofuranosyl)-8H-thieno[3',2':4,5]-pyrrolo[2,3-d]pyrimidine at 10 umol/L after 1 hr by UPLC-MS/MS analysis; assay type: ADME, cell-based
Adenosine kinase [17] = biological target: T1, Adenosine kinase; assay: Drug metabolism in human BJ cells assessed as ADK-mediated 4-Methylsulfanyl-8-(beta-D-ribofuranosyl)-8H-thieno[3,2:4,5]-pyrrolo[2,3-d]pyrimidine-5-O-monophosphate Sodium Salt formation per 5 x10^5 cells at 1 umol/L after 1 hr by UPLC-MS/MS analysis; assay type: ADME, cell-based; conditions: 1 µM
Adenosine kinase [18] = biological target: T1, Adenosine kinase; assay: Drug level in human HCT116 cells assessed as ADK-mediated compound formation treated with 4-Methylsulfanyl-8-(beta-D-ribofuranosyl)-8H-thieno[3',2':4,5]-pyrrolo[2,3-d]pyrimidine at 1 umol/L after 3 hrs by UPLC-MS/MS analysis; assay type: ADME, cell-based
HCT-116 [19] = assay: Cytotoxicity against p53 deficient human HCT116 cells assessed as cell growth inhibition after 72 hrs by MTS assay; assay type: functional, cell-based; conditions: HCT-116, 72 h; outline: as §2
K562 = assay: Cytotoxicity against human K562 cells assessed as cell growth inhibition after 72 hrs by MTS assay; assay type: functional, cell-based; conditions: K562, 72 h; outline: as §2
Adenosine kinase [20] = biological target: T1, Adenosine kinase; assay: Drug level in human BJ cells assessed as ADK-mediated compound formation treated with 4-Methylsulfanyl-8-(beta-D-ribofuranosyl)-8H-thieno[3',2':4,5]-pyrrolo[2,3-d]pyrimidine at 1 umol/L after 1 hr by UPLC-MS/MS analysis; assay type: ADME, cell-based
Adenosine kinase [21] = biological target: T1, Adenosine kinase; assay: Drug level in human HCT116 cells assessed as ADK-mediated compound formation treated with 4-Methylsulfanyl-8-(beta-D-ribofuranosyl)-8H-thieno[3',2':4,5]-pyrrolo[2,3-d]pyrimidine at 10 umol/L after 3 hrs by UPLC-MS/MS analysis; assay type: ADME, cell-based
Adenosine kinase [22] = biological target: T1, Adenosine kinase; assay: Drug level assessed as human ADK-mediated compound formation treated with adenosine at 50 uM after 30 mins by HPLC analysis; assay type: ADME; conditions: 0.5 h

T1 sequence (P55263 whole entry): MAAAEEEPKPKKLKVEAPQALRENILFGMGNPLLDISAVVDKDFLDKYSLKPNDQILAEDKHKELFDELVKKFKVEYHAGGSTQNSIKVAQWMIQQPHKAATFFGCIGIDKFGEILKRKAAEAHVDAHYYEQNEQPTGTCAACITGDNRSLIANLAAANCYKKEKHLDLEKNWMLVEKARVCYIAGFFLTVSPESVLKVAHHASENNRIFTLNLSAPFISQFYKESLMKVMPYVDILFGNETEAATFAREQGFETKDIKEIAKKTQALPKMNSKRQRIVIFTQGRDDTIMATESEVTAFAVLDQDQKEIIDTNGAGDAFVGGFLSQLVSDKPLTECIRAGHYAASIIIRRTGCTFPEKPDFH

SMILES: CSc1ncnc2c1c1ccsc1n2[C@@H]1O[C@H](COP(=O)([O-])O)[C@@H](O)[C@H]1O.[Na+]
- IC50 (HeLa S3): 2190 nM
- Drug metabolism (Adenosine kinase [1]): 144.3 pmol
- Drug metabolism (Adenosine kinase [2]): Metabolite_Detected
- Drug metabolism (Adenosine kinase [3]): Metabolite_Detected
- IC50 (HL-60): 770 nM
- Drug metabolism (Adenosine kinase [4]): 6694.3 pmol
- IC50 (CCRF-CEM): 190 nM
- IC50 (BJ): 730 nM
- IC50 (HCT-116 [5]): 250 nM
- IC50 [6]: > 50000 nM
- Drug metabolism (Adenosine kinase [7]): Metabolite_Detected
- IC50 (A549): > 50000 nM
- IC50 [8]: > 50000 nM
- IC50 (U2OS): 2590 nM
- Drug metabolism (Adenosine kinase [9]): 98.5 pmol
- Drug metabolism (Adenosine kinase [10]): 6862.8 pmol
- Drug metabolism (Adenosine kinase [11]): 75.6 pmol
- IC50 (HepG2): 770 nM
- IC50 (MRC5): > 50000 nM
- Drug metabolism (Adenosine kinase [12]): 4933.3 pmol
- Drug metabolism (Adenosine kinase [13]): Metabolite_Detected
- Drug metabolism (Adenosine kinase [14]): 76.2 pmol
- Drug metabolism (Adenosine kinase [15]): Metabolite_Detected
- Drug metabolism (Adenosine kinase [16]): Metabolite_Detected
- Drug metabolism (Adenosine kinase [17]): 13.8 pmol
- Drug metabolism (Adenosine kinase [18]): Metabolite_Detected
- IC50 (HCT-116 [19]): 260 nM
- IC50 (K562): 1320 nM
- Drug metabolism (Adenosine kinase [20]): Metabolite_Detected
- Drug metabolism (Adenosine kinase [21]): Metabolite_Detected

SMILES: Nc1ncnc2c1ncn2[C@@H]1O[C@H](COP(=O)(O)O)[C@@H](O)[C@H]1O [ADENOSINE PHOSPHATE]
- Drug metabolism (Adenosine kinase [22]): Metabolite_Detected
